Screening data from PubChem.
In the library only some 1% were active in any assay of this set; here they are far more common.
XBP1 UPR activ: activators of adaptive XBP1 UPR arm, primary screen, cell-based, CHO-XBP1 luciferase reporter, luminescence, uHTS; IRE1-XBP1 UPR activation; percent of tunicamycin response, DMSO as zero; activation, % at 20 µM; actives 0.33% (n = 330,000);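 active = versus positive control, 20 µM dose yields 30% or more activation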
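Signal: luciferase luminescence; Assay system: CHO-XBP1 luciferase reporter cells; Amount: one thousand reporter cells per well; Dosing: 20 µM single concentration, DMSO 1%; Benchmarks: high control tunicamycin 10 µg/mL final, low control DMSO vehicle only; Schedule: 6 h compound exposure at 37 °C, 5% CO2; Evaluation: percent activation relative to tunicamycin reference.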
Beta2AR agonist: beta2AR agonists driving receptor internalization, primary screen, cell-based, FAP fluorogen, flow cytometry; response, % (concentration not given with the values); Am2.2-beta2AR cells; AID 504454, 2011; Beta-2 adrenergic receptor (Homo sapiens), P07550; actives 0.43% (n = 340,000);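 active = response above a set limit, near 3 SD of response in nonfluorescent compounds, cut at about 42% in these data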
Target sequence (P07550 whole entry, looked up): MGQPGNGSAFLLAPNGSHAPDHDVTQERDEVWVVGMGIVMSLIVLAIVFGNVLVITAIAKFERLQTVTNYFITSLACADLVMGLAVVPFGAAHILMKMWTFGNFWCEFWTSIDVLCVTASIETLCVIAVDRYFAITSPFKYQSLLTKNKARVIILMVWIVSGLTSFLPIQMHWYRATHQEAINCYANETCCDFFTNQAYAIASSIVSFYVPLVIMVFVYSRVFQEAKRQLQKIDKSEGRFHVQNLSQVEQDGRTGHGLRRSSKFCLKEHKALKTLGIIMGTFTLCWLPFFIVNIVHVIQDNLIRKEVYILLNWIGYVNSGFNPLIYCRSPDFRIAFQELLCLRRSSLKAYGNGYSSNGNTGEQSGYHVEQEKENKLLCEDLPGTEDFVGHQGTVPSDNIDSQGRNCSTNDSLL
UPR CHOP act: activators of apoptotic CHOP UPR arm, primary screen, cell-based, CHO-CHOP luciferase reporter, luminescence, uHTS; actives 0.34% (n = 330,000); activation, % at 10 µM; UPR activation; percent of tunicamycin response over DMSO baseline;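 active = at 10 µM dose, activation of 40% or more, normalized to positive control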
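System: CHO-CHOP luciferase reporter cell line | Buffer or medium: F12 medium containing 10% fetal bovine serum | Doses: One dose, 10 µM in 0.5% DMSO | Times: 6 h compound exposure at 37 °C after overnight seeding | Signal: Luciferase luminescence | Read-out: % activation vs tunicamycin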
T cell HTS: modulators of CD8 T cell-vesicle binding, primary screen, mouse 2C CD8+ T cells, flow cytometry. 2C CD8+ T cell-vesicle binding; active compounds read low. response (vesicle binding), % at 7 µM. actives 0.068% (n = 330,000). AID 2052, 2009;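 active = response, share of CD8 T cells binding vesicles, and their 90th percentile fluorescence all below set limits, cut at about 80% in these data, passing the limit was not always enough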;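 note: values below 100% mean blocked vesicle binding to the CD8+ T cells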
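Material: murine 2C transgenic CD8+ T lymphocytes / Also added: QL9-peptide-loaded Drosophila micro-vesicles bearing Ld, ICAM-1 and B7-1 / Schedule: binding step 1.5 h, 37 °C, antibody labelling 20 min, ice / Signal: flow cytometry, PE anti-B7-1 (FL2) versus Alexa647 anti-CD8 (FL8), PFA-fixed / Evaluation: percent CD8+ FL2 mean versus row control / Benchmarks: naked versus QL9-loaded vesicles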
UPR XBP1 confirm: IRE1-XBP1 UPR arm activators, confirmation, cell-based, CHO-XBP1 luciferase reporter, luminescence, single concentration | AID 485299, 2010 | actives 63% (n = 1,000) | shares compounds with XBP1 UPR activ | activation, % at 20 µM;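 active = reporter signal at least 30% of the positive control's activation in two or more of four replicate wells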
Numbers stand for hits; – = inactive; · = not tested or not shown.

SMILES | XBP1 UPR activ | Beta2AR agonist | UPR CHOP act | T cell HTS | UPR XBP1 confirm
N#C/C(=C\Nc1ccc2cn[nH]c2c1)c1nc(-c2ccc(Cl)cc2)cs1 | 101 | – | – | – | 72
CC(C)CCOc1ccc(-c2c(=O)n(OCc3ccc([N+](=O)[O-])cc3)c3ccccc3[n+]2[O-])cc1 | 41 | – | – | – | –
Cc1ccc(-c2nnn(CC(=O)N(Cc3cccs3)C(C(=O)NC3CCCCC3)c3ccco3)n2)o1 (stereo unspecified) | 48 | – | – | – | 39
CSC1=NC(C)(C)C=C(/C=C/c2ccc(Cl)cc2)N1 | 35 | 84 | – | – | 45
COc1ccc(C(C)=O)cc1COc1cc(C)c(Cl)c(C)c1 | – | – | – | – | ·
CC(C)(C)SC(C(=O)N1CCOCC1)c1ccc(Br)cc1 (stereo unspecified) | – | – | – | – | ·
CCCN1CCc2c(sc(NC(=O)c3ccc(S(=O)(=O)N(C)c4ccccc4)cc3)c2C(N)=O)C1 | 40 | – | – | – | –
O=C(N/N=C/c1ccc(Cl)cc1)c1sccc1OCc1ccc(F)cc1 | 50 | 55 | – | – | 55
S=C1NCN(Cc2ccco2)CN1Cc1ccco1 | – | – | – | – | ·
Cc1ccc(OCC(=O)Sc2ccc(C)cc2)cc1 | – | – | – | – | ·
Cc1ccc(C(=O)N2N=C(c3ccc(Br)cc3)CC2c2ccccc2O)cc1 (stereo unspecified) | 40 | – | – | – | 41
COCc1cc(C)nc(SCC(=O)c2ccc(O)c(O)c2)c1C#N | 41 | – | – | – | 43
CCOC(=O)Nc1nc(-c2ccccc2)c(C(=O)c2ccccc2)s1 | 31 | – | – | – | –
O=C(COc1ccc(Cl)cc1Cl)NN=C1c2ccccc2-c2ccccc21 | 89 | – | – | – | 96
CC1C/C(=N/Nc2nc3ccccc3[nH]2)CC(C)(C)C1 (stereo unspecified) | 34 | – | – | – | 31
Cc1c(CCOC(=O)C23CC4(C)CC(C)(CC(C)(C4)C2)C3)sc[n+]1CC(=O)c1ccccc1 | 40 | – | – | – | 65
O=C(CCn1c(=O)c2cccn2c2cccnc21)NCc1cccc(Cl)c1 | – | – | – | – | ·
CCOC(=O)C(C)Oc1cccc2c(=O)n(CC(=O)NCCc3ccccc3)ccc12 (stereo unspecified) | – | – | – | – | ·
CC1(C)CC(=O)C2=C(C1)OC1=C(C(=O)CC(C)(C)C1)C2c1ccc(O)c([N+](=O)[O-])c1 | – | – | – | – | ·
CCCNC(=O)c1ccc2c(=O)c(O)c(-c3ccc(OC)cc3)[nH]c2c1 | 63 | – | – | – | 56
Cn1c2c(c(=O)n(C)c1=O)C(c1ccccc1Cl)C(C#N)=C(N)O2 (stereo unspecified) | – | – | – | – | ·
CCN(Cc1ccccc1)c1ccccc1 | · | – | · | · | ·
CC1=NN(Cc2ccccc2)C(=O)C1C(c1ccncc1)C(C#N)C#N (stereo unspecified) | – | – | – | – | ·
CN(C)CCCNc1oc(-c2ccccc2Cl)nc1S(=O)(=O)c1ccc(F)cc1 | – | – | – | – | ·
CC1CC2C3CCC4=CC(=O)C=CC4(C)[C@@]3(Cl)C(O)CC2(C)C1(O)C(=O)CO (stereo partly specified) | – | – | – | – | ·
SMILES | XBP1 UPR activ | Beta2AR agonist | UPR CHOP act | T cell HTS | UPR XBP1 confirm
COc1cc(/C=C/C(=O)c2ccccc2O)cc(OC)c1OC | 31 | – | – | – | –
Cc1cc(N2C(=O)CC(C(C)c3ccccc3)C2=O)no1 (stereo unspecified) | – | – | – | – | ·
CCOc1cc(CNC(C)(C)CO)cc(Br)c1OCc1ccc(Cl)cc1Cl | 83 | – | – | – | 100
O=C(NN=Cc1c(O)ccc2ccccc12)c1ccc2c(c1)OCO2 | – | – | – | – | ·
COC(=O)c1cc([N+](=O)[O-])c(-n2ccnc2)c([N+](=O)[O-])c1 | 91 | – | – | – | 187
O=C(CSc1nc2ccccc2c(=O)n1-c1ccccc1)N1CCc2ccccc21 | 36 | – | – | – | 42
COc1ccccc1NC(=O)CSc1nnc(CNC(=O)COc2ccc(Cl)cc2)o1 | – | – | – | – | ·
CCOc1cc(/C=N\Nc2ccc([N+](=O)[O-])cc2)ccc1OCC(=O)Nc1ccc(C)c(C)c1 | 44 | – | – | – | 66
CCc1ccc(OCC(=O)Nc2ccc(S(=O)(=O)N3CCOCC3)cc2)cc1 | – | – | – | – | ·
N#Cc1ccc(-c2ccc(Cl)cc2)nc1SCC(=O)c1cccc(Cl)c1 | 122 | – | – | – | 369
CCCNC(=O)c1ccc2c(=O)c(O)c(-c3ccc(C)cc3)[nH]c2c1 | – | – | – | – | ·
Cc1cc(C)c2c(CCl)cc(=O)oc2c1 | 41 | 44 | – | – | 38
CCCN1CCCc2cc(CN(CCCN3CCOCC3)C(=O)Nc3ccc(OCC)cc3)ccc21 | – | – | – | – | ·
O=S(=O)(c1cc(-c2nnc(-c3ccc(Br)cc3)o2)ccc1Br)N1CCCCCC1 | – | – | – | – | ·
COCC(=O)N/N=C(\C)CC(=O)NCc1ccco1 | – | – | – | – | ·
COc1ccc(-c2c/c(=N\c3nc(-c4ccccc4)c(C)s3)c3ccccc3o2)cc1O | 34 | – | – | – | 39
Cc1cc(SCC(=O)c2ccc(O)c(O)c2)n2nc(C)c(-c3ccccc3)c2n1 | 101 | – | – | – | 58
CCOc1ccccc1NC(=O)Cn1c(=O)n(-c2ccccc2)c(=O)c2oc3ccccc3c21 | 65 | – | – | – | 94
Cc1cccc(N=C(NO)c2nonc2N)c1 | – | – | – | – | ·
COc1cc(/C=N/n2c(COc3ccccc3)n[nH]c2=S)cc(Br)c1O | – | – | – | – | ·
O=C(Nc1ccc(Cl)cc1)Nc1ccccc1Sc1ncc([N+](=O)[O-])s1 | 40 | – | – | – | 31
CC1CCCC(C)N1C(=O)CSc1nc2ccccc2c(=O)[nH]1 (stereo unspecified) | – | – | – | – | ·
CCOC(=O)c1c(NC(=O)c2ccccc2Cl)sc2c1CCc1ccccc1-2 | – | – | – | – | ·
COCCN(CCOC)Cc1cc(=O)oc2cc3c(cc12)CCC3 | – | – | – | – | ·
CC(C)CCn1c(=O)c(C(=O)N/N=C/c2cccc(F)c2)c(O)c2ccccc21 | 37 | – | – | – | –
C[C@@H]1C[C@H]2[C@@H]3CCC4=CC(=O)C=C[C@]4(C)[C@@]3(Cl)[C@@H](O)C[C@]2(C)[C@@]1(OC(=O)c1ccco1)C(=O)CCl | 79 | – | – | – | 58
Cc1cc(C(N)=O)c2ccccc2n1 | – | – | – | – | ·
Cc1ccc(C(=O)OCC(=O)NCCc2ccccc2)cc1S(=O)(=O)N1CCOCC1 | – | – | – | – | ·
